Reference: ChEMBL document CHEMBL1142496, “Studies on enzyme-cleavable dialkoxymethyl-cyclosaligenyl-2',3'-dideoxy-2',3'-didehydrothymidine monophosphates” (J Med Chem, 2008)

System: not listed separately
Assay: Stability in aqueous 25 mM phosphate buffer at pH 7.3 assessed as hydrolysis half life
Type: physicochemical
Settings: not given
In short: (§1)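 Chemical stability in aqueous 25 mM phosphate buffer at pH 7.3 or 7.6. Triester cleavage followed by HPLC; half-life refers to disappearance of the intact triester.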

First: CC(=O)OC(OC(C)=O)c1cc(C)cc2c1OP(=O)(OC[C@@H]1C=C[C@H](n3cc(C)c(=O)[nH]c3=O)O1)OC2 (some centres undefined)
Second: Cc1cc(C(OC(=O)C(C)C)OC(=O)C(C)C)cc2c1OP(=O)(OC[C@@H]1C=C[C@H](n3cc(C)c(=O)[nH]c3=O)O1)OC2 (some centres undefined)
The half-life of the first is 2.5-fold higher: 3.2 h for the first, 1.3 h for the second.

Cc1cn([C@H]2C=C[C@@H](CO[P@]3(=O)OCc4cc(C(OC(=O)C(C)C)OC(=O)C(C)C)cc(C(C)(C)C)c4O3)O2)c(=O)[nH]c1=O and Cc1cn([C@H]2C=C[C@@H](COP3(=O)OCc4cc(C(OC(=O)C(C)C)OC(=O)C(C)C)cc(C(C)(C)C)c4O3)O2)c(=O)[nH]c1=O (some centres undefined) are within 1.5-fold of each other in half-life: 3.3 h for the first, 3.5 h for the second.

With Cc1cn([C@H]2C=C[C@@H](COP3(=O)OCc4cc(C(C)(C)C)cc(C=O)c4O3)O2)c(=O)[nH]c1=O (some centres undefined) the half-life was 0.25 h.

System: not listed separately
Assay: Stability in aqueous 25 mM phosphate buffer at pH 7.6 assessed as hydrolysis half life
Type: physicochemical
Settings: not given
In short: as §1

CC(=O)OC(OC(C)=O)c1cc(C)cc2c1OP(=O)(OC[C@@H]1C=C[C@H](n3cc(C)c(=O)[nH]c3=O)O1)OC2 (some centres undefined) and Cc1cc(C(OC(=O)C(C)C)OC(=O)C(C)C)cc2c1OP(=O)(OC[C@@H]1C=C[C@H](n3cc(C)c(=O)[nH]c3=O)O1)OC2 (some centres undefined) are the same in half-life: 1.1 h for the first, 1.1 h for the second.

Cc1cn([C@H]2C=C[C@@H](CO[P@]3(=O)OCc4cc(C(OC(=O)C(C)C)OC(=O)C(C)C)cc(C(C)(C)C)c4O3)O2)c(=O)[nH]c1=O and Cc1cn([C@H]2C=C[C@@H](COP3(=O)OCc4cc(C(OC(=O)C(C)C)OC(=O)C(C)C)cc(C(C)(C)C)c4O3)O2)c(=O)[nH]c1=O (some centres undefined) are within 1.5-fold of each other in half-life: 2.5 h for the first, 2.7 h for the second.

With Cc1cn([C@H]2C=C[C@@H](COP3(=O)OCc4cc(C(C)(C)C)cc(C=O)c4O3)O2)c(=O)[nH]c1=O (some centres undefined) the half-life was 0.1 h.

System: Human immunodeficiency virus 2
Assay: Antiviral activity against HIV2 in thymidine kinase deficient human CEM/TK- cellss
Type: functional, organism-based
Settings: Human immunodeficiency virus 2, CEM-TK(-)
In short: (§2)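 Anti-HIV assay in T-lymphocytes: wild-type CEM/0 cells infected with HIV-1 or HIV-2, and thymidine kinase-deficient CEM/TK⁻ cells infected with HIV-2. Cells grown in RPMI-1640 with 10% heat-inactivated fetal calf serum. Read-out is the 50% effective concentration, given as the mean of two to three independent experiments.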

First: CC(=O)OC(OC(C)=O)c1cc(C)cc2c1OP(=O)(OC[C@@H]1C=C[C@H](n3cc(C)c(=O)[nH]c3=O)O1)OC2 (some centres undefined)
Second: Cc1cc(C(OC(=O)C(C)C)OC(=O)C(C)C)cc2c1OP(=O)(OC[C@@H]1C=C[C@H](n3cc(C)c(=O)[nH]c3=O)O1)OC2 (some centres undefined)
The EC50 of the first is lower: 6500 nM for the first, > 10000 nM for the second. The first is the more potent here.

Compared with Cc1cn([C@H]2C=C[C@@H](CO[P@]3(=O)OCc4cc(C(OC(=O)C(C)C)OC(=O)C(C)C)cc(C(C)(C)C)c4O3)O2)c(=O)[nH]c1=O, Cc1cn([C@H]2C=C[C@@H](COP3(=O)OCc4cc(C(OC(=O)C(C)C)OC(=O)C(C)C)cc(C(C)(C)C)c4O3)O2)c(=O)[nH]c1=O (some centres undefined) is 1.7-fold higher in EC50: 1400 nM for the first, 2400 nM for the second.

For Cc1cn([C@H]2C=C[C@@H](COP3(=O)OCc4cc(C(C)(C)C)cc(C=O)c4O3)O2)c(=O)[nH]c1=O (some centres undefined), the EC50 was 5100 nM.

System: Human immunodeficiency virus 1
Assay: Antiviral activity against HIV1 in human wild type CEM/0 cellss
Type: functional, organism-based
Settings: Human immunodeficiency virus 1, CCRF-CEM
In short: as §2

First: CC(=O)OC(OC(C)=O)c1cc(C)cc2c1OP(=O)(OC[C@@H]1C=C[C@H](n3cc(C)c(=O)[nH]c3=O)O1)OC2 (some centres undefined)
Second: Cc1cc(C(OC(=O)C(C)C)OC(=O)C(C)C)cc2c1OP(=O)(OC[C@@H]1C=C[C@H](n3cc(C)c(=O)[nH]c3=O)O1)OC2 (some centres undefined)
The EC50 of the first is 3.1-fold lower: 520 nM for the first, 1600 nM for the second.

Cc1cn([C@H]2C=C[C@@H](CO[P@]3(=O)OCc4cc(C(OC(=O)C(C)C)OC(=O)C(C)C)cc(C(C)(C)C)c4O3)O2)c(=O)[nH]c1=O and Cc1cn([C@H]2C=C[C@@H](COP3(=O)OCc4cc(C(OC(=O)C(C)C)OC(=O)C(C)C)cc(C(C)(C)C)c4O3)O2)c(=O)[nH]c1=O (some centres undefined) are within 1.5-fold of each other in EC50: 720 nM for the first, 530 nM for the second.

Cc1cn([C@H]2C=C[C@@H](COP3(=O)OCc4cc(C(C)(C)C)cc(C=O)c4O3)O2)c(=O)[nH]c1=O (some centres undefined) showed an EC50 of 990 nM.

System: not listed separately
Assay: Stability in human CEM cells extracts at pH 6.9 assessed as hydrolysis half life
Type: ADME, CCRF-CEM
Settings: CEM cell extracts
In short: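 Enzymatic stability assay: triesters incubated in CEM cell extracts (pH 6.9) over varied incubation times. Acetic acid was not used to stop the reaction for acid-sensitive compounds. Samples analysed by HPLC to give the half-life of triester cleavage.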

Going from CC(=O)OC(OC(C)=O)c1cc(C)cc2c1OP(=O)(OC[C@@H]1C=C[C@H](n3cc(C)c(=O)[nH]c3=O)O1)OC2 (some centres undefined) to Cc1cc(C(OC(=O)C(C)C)OC(=O)C(C)C)cc2c1OP(=O)(OC[C@@H]1C=C[C@H](n3cc(C)c(=O)[nH]c3=O)O1)OC2 (some centres undefined), the half-life rises from 0.25 h to 0.5 h (2-fold).

Cc1cn([C@H]2C=C[C@@H](CO[P@]3(=O)OCc4cc(C(OC(=O)C(C)C)OC(=O)C(C)C)cc(C(C)(C)C)c4O3)O2)c(=O)[nH]c1=O and Cc1cn([C@H]2C=C[C@@H](COP3(=O)OCc4cc(C(OC(=O)C(C)C)OC(=O)C(C)C)cc(C(C)(C)C)c4O3)O2)c(=O)[nH]c1=O (some centres undefined) are the same in half-life: 1 h for the first, 1 h for the second.

System: not listed separately
Assay: Cytostatic activity against human wild type CEM/0 cellss
Type: cell-based, CCRF-CEM
Settings: wild-type CEM/0 cells
In short: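 Cytostatic activity on T-lymphocyte CEM cultures, reported as the 50% cytostatic concentration.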

CC(=O)OC(OC(C)=O)c1cc(C)cc2c1OP(=O)(OC[C@@H]1C=C[C@H](n3cc(C)c(=O)[nH]c3=O)O1)OC2 (some centres undefined) and Cc1cc(C(OC(=O)C(C)C)OC(=O)C(C)C)cc2c1OP(=O)(OC[C@@H]1C=C[C@H](n3cc(C)c(=O)[nH]c3=O)O1)OC2 (some centres undefined) are within 1.5-fold of each other in CC50: 19000 nM for the first, 20000 nM for the second.

Cc1cn([C@H]2C=C[C@@H](CO[P@]3(=O)OCc4cc(C(OC(=O)C(C)C)OC(=O)C(C)C)cc(C(C)(C)C)c4O3)O2)c(=O)[nH]c1=O and Cc1cn([C@H]2C=C[C@@H](COP3(=O)OCc4cc(C(OC(=O)C(C)C)OC(=O)C(C)C)cc(C(C)(C)C)c4O3)O2)c(=O)[nH]c1=O (some centres undefined) are within 1.5-fold of each other in CC50: 14000 nM for the first, 20000 nM for the second.

Cc1cn([C@H]2C=C[C@@H](COP3(=O)OCc4cc(C(C)(C)C)cc(C=O)c4O3)O2)c(=O)[nH]c1=O (some centres undefined) showed a CC50 of 8800 nM.

System: not listed separately
Assay: Stability in RPMI-1640 medium containing 10% heat inactivated fetal calf serum at pH 7.6 assessed as hydrolysis half life
Type: physicochemical
Settings: cattle, RPMI-1640 medium with 10% heat-inactivated fetal calf serum
In short: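 Stability in RPMI-1640 culture medium with 10% fetal calf serum heat-inactivated for 30 min at 56 °C (pH 7.6). Handled like the cell-extract incubations, with medium in place of extract; triester half-life and formyl-product formation followed by HPLC.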

CC(=O)OC(OC(C)=O)c1cc(C)cc2c1OP(=O)(OC[C@@H]1C=C[C@H](n3cc(C)c(=O)[nH]c3=O)O1)OC2 (some centres undefined) and Cc1cc(C(OC(=O)C(C)C)OC(=O)C(C)C)cc2c1OP(=O)(OC[C@@H]1C=C[C@H](n3cc(C)c(=O)[nH]c3=O)O1)OC2 (some centres undefined) are within 1.5-fold of each other in half-life: 1.5 h for the first, 1.6 h for the second.

Cc1cn([C@H]2C=C[C@@H](CO[P@]3(=O)OCc4cc(C(OC(=O)C(C)C)OC(=O)C(C)C)cc(C(C)(C)C)c4O3)O2)c(=O)[nH]c1=O and Cc1cn([C@H]2C=C[C@@H](COP3(=O)OCc4cc(C(OC(=O)C(C)C)OC(=O)C(C)C)cc(C(C)(C)C)c4O3)O2)c(=O)[nH]c1=O (some centres undefined) are within 1.5-fold of each other in half-life: 5.7 h for the first, 5.9 h for the second.

For Cc1cn([C@H]2C=C[C@@H](COP3(=O)OCc4cc(C(C)(C)C)cc(C=O)c4O3)O2)c(=O)[nH]c1=O (some centres undefined), the half-life was 0.3 h.

System: Human immunodeficiency virus 2
Assay: Antiviral activity against HIV2 in human wild type CEM/0 cellss
Type: functional, organism-based
Settings: Human immunodeficiency virus 2, CCRF-CEM
In short: as §2

CC(=O)OC(OC(C)=O)c1cc(C)cc2c1OP(=O)(OC[C@@H]1C=C[C@H](n3cc(C)c(=O)[nH]c3=O)O1)OC2 (some centres undefined) and Cc1cc(C(OC(=O)C(C)C)OC(=O)C(C)C)cc2c1OP(=O)(OC[C@@H]1C=C[C@H](n3cc(C)c(=O)[nH]c3=O)O1)OC2 (some centres undefined) are within 1.5-fold of each other in EC50: 1000 nM for the first, 950 nM for the second.

Compared with Cc1cn([C@H]2C=C[C@@H](CO[P@]3(=O)OCc4cc(C(OC(=O)C(C)C)OC(=O)C(C)C)cc(C(C)(C)C)c4O3)O2)c(=O)[nH]c1=O, Cc1cn([C@H]2C=C[C@@H](COP3(=O)OCc4cc(C(OC(=O)C(C)C)OC(=O)C(C)C)cc(C(C)(C)C)c4O3)O2)c(=O)[nH]c1=O (some centres undefined) is 2.4-fold higher in EC50: 850 nM for the first, 2000 nM for the second.

Cc1cn([C@H]2C=C[C@@H](COP3(=O)OCc4cc(C(C)(C)C)cc(C=O)c4O3)O2)c(=O)[nH]c1=O (some centres undefined) gave an EC50 of 1000 nM.
